# High-throughput results as filed in PubChem BioAssay.
# The list is not random: actives were taken first. Their share in the collection is about 2%.
# PPC-1+TRAIL kill = PPC-1 cancer cell killing with TRAIL present; cell killing (% activity), % at 4 µM or 5 µM; PPC-1 cells + TRAIL, ATPLite viability luminescence; AID 1443; hit rate 0.41% among 220,000;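 active means cell killing above 50% in the first pass at 4 µM, then a duplicate retest at 5 µM averaging 50% or more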
# FLuc inh counter = counter-screen for luciferase assay inhibitors: firefly luciferase inhibition; P08659; ATPLite firefly luciferase biochemical luminescence, 10 min; inhibition, % at 10 µM; hit rate 1.5% among 200,000; AID 1006;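 active means inhibition above about 50% when tested at 10 µM, limit read from the data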
# Target sequence (P08659 whole entry, looked up): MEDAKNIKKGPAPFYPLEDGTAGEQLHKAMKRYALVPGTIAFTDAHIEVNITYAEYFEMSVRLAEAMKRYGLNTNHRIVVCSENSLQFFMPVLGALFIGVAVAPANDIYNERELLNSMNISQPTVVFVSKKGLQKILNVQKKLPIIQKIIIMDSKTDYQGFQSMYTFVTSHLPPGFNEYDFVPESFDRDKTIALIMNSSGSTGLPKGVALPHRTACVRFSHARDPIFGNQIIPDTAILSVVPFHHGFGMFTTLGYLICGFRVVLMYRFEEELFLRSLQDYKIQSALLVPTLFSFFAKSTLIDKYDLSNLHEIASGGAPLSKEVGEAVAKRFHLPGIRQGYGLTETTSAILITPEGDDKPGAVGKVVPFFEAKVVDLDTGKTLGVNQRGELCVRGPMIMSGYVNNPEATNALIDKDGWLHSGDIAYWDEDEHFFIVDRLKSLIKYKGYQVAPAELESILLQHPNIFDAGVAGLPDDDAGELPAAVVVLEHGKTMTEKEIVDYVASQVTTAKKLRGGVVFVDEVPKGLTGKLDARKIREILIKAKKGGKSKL
# HSP90 refold inh = HSP90 refolding inhibition in rabbit reticulocyte lysate | luciferase refolding luminescence, 3 h | inhibition, % at 5.6 µM | hit rate 0.91% among 290,000 | AID 1789;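 active means inhibition above the screen-wide mean plus 3 SD, computed separately per campaign, cut at about 16% in these data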;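 further: inhibitors lower the luminescence because luciferase stays unfolded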
# C8 TRAIL sens = caspase-8 TRAIL sensitization | NB7+C8 cells + TRAIL, ATPlite viability luminescence | inhibition (viability loss, TRAIL sensitization), % at 10 µM | hit rate 1% among 360,000 | AID 624354;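 active means compounds causing at least 50% loss of cell viability in the single-dose screen, relative to plate controls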
# FLuc stim CS = firefly luciferase counter-screen for stimulation assays; 200,000 tested, under 10 active; activation factor at 10 µM; ATPlite luciferase biochemical, luminescence, 10 min; 0 = ATP-free wells, 1 = DMSO control;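 active means luciferase activation factor, scaled between plate controls, of at least 2 with compound at 10 µM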
#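 test system = cell-free luciferase reagent | medium = PBS as buffer for the ATP substrate | dosing = test compounds dosed from 2 mM stocks in 100% DMSO | incubation = 10 min at ambient temperature | detection = luminescence measurement of luciferase light output | benchmarks = low control with PBS replacing ATP, high control enzyme plus ATP without compound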
# Numbers stand for hits; i = inactive; nt = not tested or not shown.
SMILES,PPC-1+TRAIL kill,FLuc inh counter,HSP90 refold inh,C8 TRAIL sens,FLuc stim CS
O=C(CN(c1cccc(C(F)(F)F)c1)S(=O)(=O)c1ccc(Cl)c([N+](=O)[O-])c1)NCc1ccc(F)cc1,63,i,i,i,i
O=C(CSc1nnc2ccccn12)NNC(=O)c1ccc(Br)cc1,i,i,i,i,i
CC1(C(=O)NS(=O)(=O)c2ccc(C#N)cc2)CCN1C(=O)Cc1ccccc1Cl (stereo not drawn),nt,nt,nt,i,nt
CCOC(=O)N/N=C\C=C\c1ccc2c(c1)OCO2,i,i,i,i,i
Cc1ccc(-n2c(C)cc(C3=NNC(=NC4CC4)SC3)c2C)cc1C,i,63.2,i,64.3,i
CCOC(=O)C1CCN(C(=O)C2c3ccccc3C(=O)N(C)C2c2ccc(OC)cc2)CC1 (stereo not drawn),i,i,i,54,i
COc1cc(NS(=O)(=O)c2ccc(C)cc2)c2ncccc2c1,i,i,i,i,i
Cc1ccc(N=Nc2cc(C)ccc2O)c(C)c1,nt,nt,i,i,nt
CCc1ccc(-c2cn3nc(C)c(C)nc3n2)cc1,nt,84,i,56,i
Cc1ccc(/C=N/NC(=O)c2n[nH]c3c2CCCC3)cc1,i,nt,i,i,nt
O=C(O)/C=C/c1cccc(NC(=O)c2ccc(Cl)cc2)c1,nt,68,i,i,i
Cc1cc(-c2ccccc2)nc(Nc2nc3c(C)cccc3c(=O)[nH]2)n1,nt,nt,nt,71,nt
C/C(=N\NC(=O)c1ccc(F)cc1)c1ccccn1,nt,nt,i,55,nt
CCn1c(Cn2nnc(-c3ccccc3)n2)nnc1SCC(=O)Nc1cccc(C(C)=O)c1,i,i,i,i,i
COCCNC(=O)c1onc(CSc2ccccc2F)c1C(=O)O,55,i,i,i,i
O=C(NC1CCN(C(=O)Nc2cccc(Cl)c2)CC1)c1ccco1,nt,nt,i,i,nt
COc1ccc(NC(=O)CCc2nnc3ccc(N4CCC(C)CC4)nn23)cc1OC,nt,nt,i,i,nt
Cc1cc(C)cc(NC(=O)c2ccc(S(=O)(=O)C(F)F)cc2)c1,i,i,i,i,i
CCc1ccccc1NC(=O)c1ccc(OCc2c(C)noc2C)cc1,nt,nt,nt,i,nt
COc1ccc(/C=N/Nc2nc(Nc3ccccc3)nc(N3CCCC3)n2)cc1,i,i,i,i,i
CCOc1ccc(C(=O)Nc2nc(C)c(C(=O)OC)s2)cc1,i,nt,i,i,nt
Cn1ncc2c(O/N=C(\N)c3ccc(C(F)(F)F)cc3)ncnc21,i,nt,i,95,nt
CCOc1ccccc1NC(=O)c1ccc(NC(=O)C2CCCO2)cc1 (stereo not drawn),nt,nt,i,i,nt
c1ccc(-c2noc(CC3CCCCC3)n2)nc1,i,52,i,i,i
CCCCN1CC(O)=C(c2nc(-c3ccc(Br)cc3)cs2)C1=N,i,nt,i,i,nt
SMILES,PPC-1+TRAIL kill,FLuc inh counter,HSP90 refold inh,C8 TRAIL sens,FLuc stim CS
O=C(C(=O)N1CCN(c2ccccc2)CC1)c1ccco1,nt,nt,nt,i,nt
CC(=O)N1CCN(CC(=O)Nc2ccccc2Sc2ccc(Cl)cc2)CC1,i,i,i,i,i
CCOC(=O)c1sc(NC(=O)c2cccc(S(=O)(=O)N3CCc4ccccc43)c2)c(C#N)c1C,i,nt,i,46,nt
COc1ccc(NC(=O)CSc2nc3ccccc3c(=O)n2CCCN2CCCCC2)c(OC)c1,i,i,i,i,i
COC(=O)[C@@]12C[C@@H](CC(=O)NCCC(C)C)C(=O)N(Cc3ccc4c(c3)OCO4)C1=CCC(C)(C)C2,nt,nt,nt,i,nt
CC(C)(C)OC(=O)N1CCC(c2c(C(=O)N3CCN(C(=O)c4ccco4)CC3)cnn2-c2ccc(F)cc2F)CC1,nt,nt,i,i,nt
CC(C)(C)c1ccc2c(c1)C(=O)c1ccccc1C2=O,i,72,i,56,i
CCCCC[C@H](C)N1C[C@H](COCc2ccccc2)Oc2cc(N3CCC[C@@H]3COC)ccc2S1(=O)=O,nt,nt,nt,i,nt
COC(=O)c1ccc(Cn2c(C)c(C(=O)NCc3cccs3)sc2=O)o1,nt,nt,nt,i,nt
CSc1ccc(/C=C/C(=O)c2c(O)cc(C)oc2=O)cc1,nt,nt,i,64,nt
Cc1ccc2nc(-c3ccc4c(c3)NC(=O)CO4)cn2c1,i,nt,i,i,nt
O=c1[nH]c(/C=C/c2ccccc2Cl)nc2ccccc12,nt,nt,i,64.1,nt
C=CCNC(=S)N/N=C/c1ccc(C(F)(F)F)cc1,i,52,i,51,i
Clc1ccccc1-c1nnc(-c2cccnc2)o1,nt,nt,i,i,nt
O=C(CCl)N(c1ccccc1)c1c[nH]c2ccccc12,i,i,i,98,i
O=C(/C=C/c1ccccc1)c1ccccn1,i,71,i,i,i
C(=N\NC1=Nc2cccc3cccc1c23)/c1ccccn1,i,65.5,i,70.7,i
CC(=O)Nc1ccc(S(=O)(=O)N2c3ccccc3NC(=O)CC2C)c(Cl)c1 (stereo not drawn),i,nt,i,i,nt
COc1ccc(Nc2ncnc3c2cnn3Cc2ccccc2)cc1,i,i,i,i,i
CC(C)(C)c1ccc(-c2nnc(NC(=O)c3ccccc3)s2)cc1,i,i,i,i,i
CNc1ccccc(-c2ccc3cc4c(cc3n2)OCO4)c1=O,i,53,i,i,i
COc1ccc(CC(=O)Nc2nnc(C(C)(C)C)s2)cc1OC,i,i,i,i,i
